Compound activity from PubChem BioAssay.
DAGLB inh: blocks human DAGLB lipase activity; HEK293T DAGLB membrane lysate, EnzChek fluorogenic substrate; inhibition, % at 5.17 µM; 0.059% of 340,000 active; AID 504411; in the data active means inhibition above about 34%
Target sequence (Q8NCG7 whole entry, looked up): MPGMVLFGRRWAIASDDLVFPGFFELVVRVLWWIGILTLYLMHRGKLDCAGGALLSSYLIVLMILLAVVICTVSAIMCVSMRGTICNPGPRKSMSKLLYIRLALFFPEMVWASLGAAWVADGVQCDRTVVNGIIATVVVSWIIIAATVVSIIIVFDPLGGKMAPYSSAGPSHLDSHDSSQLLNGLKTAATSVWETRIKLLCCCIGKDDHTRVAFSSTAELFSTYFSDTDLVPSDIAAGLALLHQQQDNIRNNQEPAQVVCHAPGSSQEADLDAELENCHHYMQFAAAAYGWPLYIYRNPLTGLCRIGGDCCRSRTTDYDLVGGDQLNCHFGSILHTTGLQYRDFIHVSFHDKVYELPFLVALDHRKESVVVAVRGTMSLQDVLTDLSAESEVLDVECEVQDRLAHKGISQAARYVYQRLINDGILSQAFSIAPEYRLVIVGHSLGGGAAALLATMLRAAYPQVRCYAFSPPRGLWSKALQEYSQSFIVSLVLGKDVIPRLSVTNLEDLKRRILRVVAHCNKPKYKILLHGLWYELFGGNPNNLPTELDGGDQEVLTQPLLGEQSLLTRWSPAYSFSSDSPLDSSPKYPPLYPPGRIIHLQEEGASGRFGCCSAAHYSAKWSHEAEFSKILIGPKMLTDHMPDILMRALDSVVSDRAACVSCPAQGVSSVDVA
MT1-MMP act inh: blocks activation of human MT1-MMP. P50281. HT1080 RFP-PRO-GFP cells, GFP/RFP ratio fluorescence, overnight; percent of plate control window, DMSO zero. GFP/RFP ratio change, % at 20 µM. 0.061% of 360,000 active. AID 651647;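 active means GFP/RFP ratio change of at least 30% with cell ATP level not reduced by more than half and red fluorescence within 50% of control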
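Assay system: HT1080 RFP-PRO-GFP cells. Benchmarks: DMSO vehicle wells and RFP-L50D-GFP reporter cell wells. Times: overnight cell settling, then overnight compound exposure, 37 °C, 5% CO2. Compound: 20 µM single dose, 1% DMSO. Read-out basis: GFP/RFP fluorescence ratio.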
VLA-4 inh: inhibition in a human VLA-4 binding assay; VLA-4 expressing cells, ligand binding flow cytometry; inhibition, % (about 7 µM as worked out from the volumes in the protocol); 0.2% of 330,000 active; AID 2557; in the data active means inhibition above about 50%
Granule exo inh: blocks lytic granule exocytosis. TALL-104 LAMP-1 surface exposure, flow cytometry; cells stimulated with thapsigargin and PMA. AID 651702. inhibition, % at 10 µM. 0.66% of 360,000 active;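 active means inhibition above about 55%, limit read from the data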
ABCB6 inh MLPCN: blocks the human ABCB6 transporter; Q9NP58; K562-ABCB6 porphyrin accumulation, flow cytometry, 1 h; stronger effect = lower value; fluorescence ratio to DMSO, % at 10 µM; 0.19% of 360,000 active;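 active means fluorescence ratio to DMSO below 75%, the collection mean minus 3 SD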;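 further: signal is porphyrin accumulated inside mitochondria; lower ratio means ABCB6 inhibition with less porphyrin fluorescence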
FGF22 binding: shifts melting point of recombinant human FGF22; 1.5% of 340,000 active; recombinant FGF22 thermal shift, SYPRO orange fluorescence; percent of sucrose octasulfate shift, DMSO zero; activity (Tm shift, normalised), % at 9.99 µM; Q9HCT0;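 active means mean Tm shift, scaled 0 neutral to 100 positive control, at about 1.3% or above, every replicate too, limit read from the data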
Exocytosis CP01: blocks lytic granule exocytosis; shares compounds with Granule exo inh; inhibition, % at 10 µM; AID 651954; 11% of 1,500 active; TALL-104 cells, LAMP-1 externalization, flow cytometry; stimulated with PMA plus thapsigargin; in the data active means inhibition above about 60%
Of the large screens only hits and unclear results are named; the others gave an inactive call (follow-up assays come after a bar, where shown). A selection: hits, their analogues and other compounds. The true share with any hit is near 2%.

C[C@@H]1CN([C@@H](C)CO)C(=O)c2cc(NS(C)(=O)=O)ccc2O[C@@H]1CN(C)Cc1ccc(C(F)(F)F)cc1	Granule exo inh 62 (no result: VLA-4 inh) | Exocytosis CP01 inactive
CC(C)NC(=O)N(C)C[C@H]1Oc2c(NC(=O)Nc3ccc(C(F)(F)F)cc3)cccc2C(=O)N([C@H](C)CO)C[C@@H]1C	Granule exo inh 60 | Exocytosis CP01 inactive
COc1cccc(N2CCN(c3ncnc4c3[nH]c3ccc(F)cc34)CC2C)c1 (stereo not given)	Granule exo inh 98 (no result: FGF22 binding) | Exocytosis CP01 104
C[C@@H]1CCCCO[C@@H](CN(C)C(=O)CCCN(C)C)[C@@H](C)CN([C@H](C)CO)C(=O)c2cc(NS(=O)(=O)c3cccs3)ccc2O1	none (no result: DAGLB inh, MT1-MMP act inh, VLA-4 inh, Granule exo inh, ABCB6 inh MLPCN)
CCN(CC)CCCNC(=S)N1CCN(c2nc(-c3ccccc3)cs2)CC1	Granule exo inh 83 | Exocytosis CP01 inactive
CO[C@@H]1CN(C)C(=O)c2ccc(NC(=O)Nc3ccccc3F)cc2OC[C@@H](C)N(C)C[C@@H]1C	none (no result: DAGLB inh, MT1-MMP act inh, VLA-4 inh, Granule exo inh, ABCB6 inh MLPCN)
COc1ccc(Nc2nc(N3CCN(S(=O)(=O)N(C)C)CC3)nc3ccccc23)cc1	Granule exo inh 81 | Exocytosis CP01 inactive
O=C(Nc1ccccc1)N1C[C@H]2[C@@H](c3ccccc31)[C@H](CO)N2C(=O)c1ccccc1F	none (no result: DAGLB inh, MT1-MMP act inh, VLA-4 inh, Granule exo inh, ABCB6 inh MLPCN)
N#CC1=C(N)N2C(=C(C#N)C1c1ccc(Br)cc1)Nc1ccccc12 (stereo not given)	none (no result: DAGLB inh, MT1-MMP act inh, Granule exo inh, ABCB6 inh MLPCN)
CC(C)(C)CC(C)(C)N=C1Nc2cc(Cl)c(Cl)cc2NC12C[C@H]1CCC(=O)N3CC[C@@H](C2)[C@@H]13 (stereo not given in full)	Granule exo inh 76 (no result: VLA-4 inh) | Exocytosis CP01 inactive
COc1ccc(C)cc1NC(=O)Cc1c(C(=O)O)n(C)c2ccccc12	none
CCOC(=O)c1ccccc1NC(=O)COC(=O)c1ccccc1C(=O)N(C)c1ccccc1	none
Cc1ccc(C(=O)c2coc3c2C(=O)C(=O)c2ccccc2-3)cc1	none (no result: FGF22 binding)
COc1ccc(F)cc1-c1cc(C(=O)NCc2ccc(C(F)(F)F)cc2)[nH]n1	Granule exo inh 73 (no result: DAGLB inh, VLA-4 inh) | Exocytosis CP01 inactive
Cc1oc(=O)c(NC(=O)c2cccc(Cl)c2)cc1C(=O)c1ccccc1	Granule exo inh 97 (no result: FGF22 binding) | Exocytosis CP01 inactive
C[C@H](CO)N1C[C@H](C)[C@@H](CN(C)C(=O)NC2CCCCC2)Oc2ccc(NS(C)(=O)=O)cc2C1=O	Granule exo inh 73 | Exocytosis CP01 inactive
Clc1cccc(Cc2c(-c3ccco3)nc3c4ccccc4ccn23)c1	Granule exo inh 96 (no result: DAGLB inh, VLA-4 inh) | Exocytosis CP01 inactive
C[C@@H]1CN([C@H](C)CO)C(=O)c2cccc(NS(=O)(=O)c3cn(C)cn3)c2O[C@H]1CN(C)Cc1ccc(C(=O)Nc2ccccc2N)cc1	none (no result: DAGLB inh, MT1-MMP act inh, VLA-4 inh, Granule exo inh, ABCB6 inh MLPCN)
Cc1cccnc1NS(=O)(=O)c1cccc([N+](=O)[O-])c1	none
S=C(Nc1ccccc1Cl)NC1CC2CCCC(C1)N2C1CC1 (stereo not given)	Granule exo inh 87 | Exocytosis CP01 inactive
O=C(Nc1ccc(S(=O)(=O)N2CCOCC2)cc1)c1ccc(Br)o1	none (no result: FGF22 binding)
CO[C@H]1CN(C)C(=O)c2ccc(NC(=O)Nc3ccccc3)cc2OC[C@H](C)N(C(=O)Nc2c(C)noc2C)C[C@H]1C	none (no result: DAGLB inh, MT1-MMP act inh, VLA-4 inh, Granule exo inh, ABCB6 inh MLPCN)
C[C@H](NC(=O)C[C@@H]1C=C[C@@H](NC(=O)Nc2ccc3c(c2)OCO3)[C@H](CO)O1)c1ccccc1	none (no result: DAGLB inh, MT1-MMP act inh, VLA-4 inh, Granule exo inh, ABCB6 inh MLPCN)
N#Cc1cccc(CN2CCCN(Cc3ccc(F)cc3)S2(=O)=O)c1	Granule exo inh 85 | Exocytosis CP01 inactive
Fc1cccc(Cc2c(-c3ccco3)nc3c4ccccc4ccn23)c1	Granule exo inh 87 (no result: DAGLB inh, VLA-4 inh) | Exocytosis CP01 inactive
O=C1C2C(C(=O)N1/N=C/c1ccc([N+](=O)[O-])o1)C1C=CC2C12CC2 (stereo not given)	none (no result: FGF22 binding)
O=C(c1ccco1)N1CCC(c2nc(-c3ccccc3Cl)no2)CC1	Granule exo inh 100 (no result: FGF22 binding) | Exocytosis CP01 inactive
O=C(Nc1ccc(S(=O)(=O)N2CCCC2)cc1)c1ccc(Br)o1	Granule exo inh 80 | Exocytosis CP01 inactive
CCCNC(=O)N1[C@H](CO)[C@@H]2c3ccccc3N(C(=O)Nc3ccc(F)cc3)C[C@@H]21	none (no result: DAGLB inh, MT1-MMP act inh, VLA-4 inh, Granule exo inh, ABCB6 inh MLPCN)
COc1cc(CN2CCCC(C(=O)c3ccc4c5c(cccc35)CC4)C2)cc(OC)c1O (stereo not given)	Granule exo inh 73 | Exocytosis CP01 inactive
C[C@H](CO)N1C[C@H](C)[C@@H](CN(C)C(=O)CCCN(C)C)OCCCC[C@H](C)Oc2ccc(NC(=O)Cc3ccccc3)cc2C1=O	none (no result: DAGLB inh, MT1-MMP act inh, VLA-4 inh, Granule exo inh, ABCB6 inh MLPCN)
COc1ccccc1CCC(=O)NCCCn1ccc2ccccc21	Granule exo inh 72 | Exocytosis CP01 inactive
COc1ccccc1CCNC(=O)Cn1ccc2cc(S(=O)(=O)N3CCC(C)CC3)ccc21	Granule exo inh 60 | Exocytosis CP01 inactive
C[C@@H]1CN([C@H](C)CO)C(=O)c2cc(-c3ccccc3)cnc2O[C@H]1CN(C)C(=O)C1CCCCC1	none (no result: DAGLB inh, MT1-MMP act inh, VLA-4 inh, Granule exo inh, ABCB6 inh MLPCN)
CC(C)NC(=O)Nc1ccc2c(c1)C(=O)N([C@H](C)CO)C[C@@H](C)[C@@H](CN(C)CC1CCCCC1)O2	none (no result: DAGLB inh, MT1-MMP act inh, VLA-4 inh, Granule exo inh, ABCB6 inh MLPCN)
C(=C\c1ccco1)/c1ccc2ccccc2n1	Granule exo inh 59 (no result: DAGLB inh) | Exocytosis CP01 inactive
CC(C)C(=O)Nc1ccc2c(c1)C(=O)N(C)[C@@H]1CC[C@@H](CC(=O)NCc3ccccc3F)O[C@H]1CO2	none (no result: DAGLB inh, MT1-MMP act inh, VLA-4 inh, Granule exo inh, ABCB6 inh MLPCN)
CCc1cc2c(CN(C)Cc3ccccc3F)cc(=O)oc2cc1O	Granule exo inh 59 | Exocytosis CP01 inactive
C[C@@H]1CCCCO[C@H](CN(C)C)[C@@H](C)CN([C@H](C)CO)C(=O)c2cc(NC(=O)Nc3ccc(F)cc3)ccc2O1	none (no result: DAGLB inh, MT1-MMP act inh, VLA-4 inh, Granule exo inh, ABCB6 inh MLPCN)
